Screens (PubChem BioAssay)
In the library only some 2.6% were active in any assay of this set; here they are far more common.
Tb MetRS inh: Trypanosoma brucei MetRS inhibition; purified T. brucei MetRS, ATP depletion, Kinase-Glo luminescence; 0.4% of 360,000 active; inhibition, % at 11.9 µM;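 active = inhibition above a per-plate cutoff of the control wells' mean inhibition plus 3 SD, cut at about 5.5% in these data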;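 note: 0% = DMSO wells median and 100% = median of wells with control inhibitor compound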
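Test system: purified T. brucei MetRS enzyme. Also added: ATP, methionine and E. coli bulk tRNA substrates. Compound: 11.9 µM single point. Schedule: 15 min enzyme-compound preincubation, 2 h reaction, 10 min detection, 25 °C. Signal: luciferase luminescence of residual ATP, Kinase-Glo. Evaluation: percent inhibition versus plate control medians. Controls: DMSO wells, low control.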
ABCB6 inh MLPCN: inhibitors of human ABC transporter ABCB6; 0.19% of 360,000 active; K562-ABCB6 porphyrin accumulation, flow cytometry, 1 h; stronger effect = lower value; fluorescence ratio to DMSO, % at 10 µM;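 active = fluorescence ratio to DMSO below 75%, the collection mean minus 3 SD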;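 note: signal is porphyrin accumulated inside mitochondria; 100% equals median channel fluorescence of DMSO control wells; lower ratio means ABCB6 inhibition with less porphyrin fluorescence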
hiPSC survival: hiPSC single-cell survival enhancement | ATPlite luminescence; 100% = ROCK inhibitor wells, 0% = DMSO | survival enhancement, % at 20 µM | 0.044% of 360,000 active; in the data active = survival enhancement above about 18%;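 note: cells exposed to compounds for 16 hours before the ATP read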
Exocytosis inh: blocks lytic granule exocytosis. inhibition, % at 10 µM. AID 651702. 0.66% of 360,000 active. TALL-104 LAMP-1 surface exposure, flow cytometry; cells stimulated with thapsigargin and PMA;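 active = inhibition above about 55%, limit read from the data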
MC4R antag cAMP: antagonists of human melanocortin 4 receptor (MC4R); P32245; MC4R-expressing cells, MTII-stimulated cAMP, LANCE TR-FRET; inhibition, % at 6.5 µM; 0.48% of 360,000 active; AID 540295;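 active = inhibition above its plate's cutoff, the mean of tested wells on that plate plus 3 SD, cut at about 29% in these data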;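 note: 0% = Melanotan II alone and 100% = Melanotan II plus saturating MCL0020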
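material = U2OS cells stably expressing human melanocortin 4 receptor (MC4R) | also added = Melanotan II challenge | dosing = single nominal compound dose of 6.5 µM | detection = TR-FRET with Eu-cAMP and labeled anti-cAMP, 671 nm | replication = singlicate | timing = compound 30 min, challenge 1 h, detection 1 h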
MC4R barr agon: activates human MC4R beta-arrestin recruitment; U2OS MC4R beta-arrestin complementation, luminescence; percent of melanotan II response, DMSO zero; activation, % at 8.9 µM; AID 540308; 0.98% of 360,000 active;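 active = activation above a per-plate cutoff, the mean activation of sample wells on that plate plus 3 SD, cut at about 8% in these data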
* marks the source's active call; other numbers are inactive results; / = no result given.

SMILES	Tb MetRS inh	ABCB6 inh MLPCN	hiPSC survival	Exocytosis inh	MC4R antag cAMP	MC4R barr agon
CN(C)C(=O)NC1c2ccccc2-c2ccccc21	-0.3	100.0	0.9	-6.7	5.5	-1.2
CC1=NOC(=O)/C1=C\c1ccc(-c2cc(Cl)ccc2Cl)o1	-0.8	105.0	-2.5	73.6*	-3.0	1.0
COC(=O)c1sccc1NC(=O)CSc1ccccc1NS(=O)(=O)c1ccc(Br)cc1	-0.5	96.0	0.6	35.8	3.0	-0.8
COc1cc(NC(=O)c2cccc(C)c2)ccc1NC(=O)c1cc2ccccc2o1	0.8	90.0	-0.3	-15.0	8.0	11.3*
CS(=O)(=O)c1ccc(C(=O)OCC(=O)N2CCN(CCC3CCCCC3)CC2)cc1[N+](=O)[O-]	-1.2	96.0	2.2	-7.6	14.8	-2.9
C/C(=C/c1ccccc1)C(=O)N1CCC(C)CC1	-0.7	102.0	2.0	7.4	7.5	0.5
O=C(Oc1ccc(C(=S)N2CCOCC2)cc1)c1ccc([N+](=O)[O-])cc1[N+](=O)[O-]	-0.1	102.0	2.8	-4.1	0.3	-3.0
O=C(Nc1cccnc1Cl)c1cc(-c2cccc(O)c2)on1	-0.3	84.0	-0.7	-4.7	6.0	12.3*
CCOC(=O)c1c(CN2CCN(Cc3ccccc3)CC2)n(C)c2cc(Br)c(OC)cc12	-0.2	92.0	-1.8	13.3	4.1	-0.8
O=C(COC(=O)c1ccc(F)cc1Cl)NC1CCCCCCC1	-0.2	105.0	1.2	-0.3	11.1	8.6*
O=C(CC1C(=O)Nc2ccccc2N1CC(=O)N1CCCC1)Nc1ccc(Br)cc1 (stereo unspecified)	18.8*	104.0	1.5	0.0	1.6	-1.3
Cc1ccc2nc(NC(=O)C3CC3C)sc2c1 (stereo unspecified)	-0.3	95.0	0.1	-13.4	6.4	0.8
Cc1ccsc1/C=C/C1=Cc2c(sc(NC(=O)CSc3n[nH]c(N)n3)c2C#N)C(C)(C)C1	0.5	102.0	2.5	100.9*	-12.9	-3.0
COCCCN(C(C)=O)c1nc(-c2ccc(OC)cc2)cs1	-0.4	72.0*	3.9	2.4	-17.0	-1.2
N#Cc1ccccc1NC(=O)c1ccc2c(Cl)c3c(nc2c1)CCCC3	-1.2	94.0	-1.2	-2.9	-9.4	1.3
Cc1cc(NC(=O)CSc2nc(C(C)C)nc3sc(C)c(C)c23)no1	-0.2	99.0	-0.6	2.4	-3.7	8.4*
O=C(O)COc1ccc(/C=C/C(=O)c2ccc3ccccc3c2)cc1	0.1	94.0	-0.8	23.9	-5.8	-3.4
COc1ccc(/C=N\NC(=O)COc2ccc(C(C)(C)C)cc2)cc1Cn1nc(C)cc1C	-1.8	98.0	-0.4	0.1	4.3	22.2*
O=S(=O)(NCCCN1CCOCC1)c1ccc2ccccc2c1	-0.1	98.0	2.8	0.4	8.1	-0.8
CC(=O)Nc1sc2c(c1C#N)CCCCC2	-0.2	99.0	-2.1	-1.4	9.2	-0.5
COc1cccc(C(=O)Nc2ccccc2N2CCCC2)c1	-0.3	85.0	-0.3	5.7	6.0	-0.8
CCOc1ccc(C(=O)C(CCC(CN(C)C)C(=O)c2ccc(OCC)cc2)CN(C)C)cc1 (stereo unspecified)	-1.3	100.0	-3.0	60.4*	2.9	9.5*
COc1cc(NC(=O)c2cc(Cl)ccc2Cl)ccc1-c1cc2ccccc2oc1=O	0.3	106.0	-0.3	5.2	-2.1	13.8*
O=C(Nc1ccccc1)C1=C[C@@H](c2ccc3c(c2)OCO3)C[C@@H](OCCCCO)O1	-0.2	99.0	8.1	20.8	8.9	-1.0
C#CCOCCOCCOCCNc1nc(N2CCN(C(=O)CCCCCCCCCCNC(=O)[C@H]([C@@H](C)CC)n3cc(CCCCCN)nn3)CC2)nc(N2CCN(C(=O)CCCCCCCCCCNC(=O)[C@H]([C@@H](C)CC)n3cc(CCCCN=C(N)N)nn3)CC2)n1	0.2	99.0	1.8	0.5	57.4*	-1.1
COc1ccc2sc(-c3ccc(N(C)C)cc3)c(C#CC(C)(C)O)c2c1	-0.3	100.0	9.7	3.9	16.4	3.4
